Experiment [1] in a line: reduced viability of SK-BR-3 breast cancer cells – cell-based, 24 h, human, pilot screen (AID 572;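 active means viability at or below 10% of carrier control in both of two separate runs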;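 further: compound exposure lasted between 18 and 24 h rather than exactly 24 h; 100% = carrier-treated control wells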). The following applies: SK-BR-3 viability, CellTiter-Glo luminescence, at 10 µM, stronger effect = lower value.
Experiment [2] in a line: HUVEC growth inhibition – cell-based, human, primary screen (AID 575;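 active means viability at or below 30% in both replicate assays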;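 further: 100% = median of untreated cell wells with 0.1% DMSO on each plate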). To be noted: HUVEC proliferation, CellTiter-Glo luminescence, 72 h; at 10 µM; stronger effect = lower value. The method in brief:
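Assay system: primary human umbilical vein endothelial cells / Buffer or medium: endothelial basal medium with 2% FBS plus growth supplements / Compound dosing: one dose, 10 µM final, 0.1% DMSO / Timing: 72 h treatment at 37 °C / Signal: CTG luminescence / Benchmarks: 32 DMSO-only cell-control wells (high), 32 MePR drug-control wells (low) per plate / Plate: collagen-coated 384-well format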
A general note: In ATP-based viability assays light output follows the ATP content of the culture.

Experiment [3] in a line: H69AR cell proliferation blockers – human, duplicate replicates, primary screen (AID 580).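 Further: 100% = mean luminescence of untreated wells and 0% = no signal.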 The following applies: H69AR lung tumor cells viability, ATP luminescence, 72 h; at 10 µM; stronger effect = lower value.
Experiment [4] in a line: MRP1 drug-resistance reversers in H69AR cells – cell-based, doxorubicin co-treatment, pilot screen (AID 601;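 active means viability loss from added drug above about 55%, and viability with drug at most 40%, in both replicates, limit read from the data, passing the limit was not always enough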). The following applies: CellTiter-Glo, 72 h, at 10 µM; for differential viability (reversal): stronger effect = higher value.
Experiment [5] is described as follows: yeast transport mutant growth inhibition pilot in 384-well plates, post-Golgi transport modulator project (AID 636; in the data active means inhibition above about 31%). The following applies: absorbance 615 nm, about 18 h, stronger effect = higher value.
A short description of experiment [6]: growth suppression of yeast trafficking mutant, preliminary HTS, modulators of trafficking downstream of Golgi apparatus project, 1536-format plate, OD 615 nm (AID 637; in the data active means inhibition above about 30%). To be noted: yeast transport mutant growth, absorbance 615 nm, 18 h; stronger effect = higher value.
Where [7] appears, read: H69AR cells + 2 uM doxorubicin, measured here: viability with 2 uM doxorubicin, stronger effect = lower value.
Where [8] appears, read: H69AR cells, compound alone cytotoxicity.

Activity calls are given as the source filed them.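 How the source made its calls, unless noted: active means viability at or under a set limit in both replicates, limit being median viability minus 3 SD (cut at about 48% in these data, passing the limit was not always enough); inconclusive means at or under the limit in just one replicate; inactive means at or above the limit in both replicates.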

Our source for the viability, differential viability (reversal) and inhibition values is PubChem BioAssay.

In the case of `COc1cccc(-c2nnn(CC(=O)O)n2)c1`, the viability (usually a read-out of living cells in per cent, often relative to untreated cells) was 149% (inactive) in experiment [1]; 100% (inactive) in experiment [2]; 91% (inactive) in experiment [3]; 89.3% in experiment [4] (setting [7]); 91% in experiment [4] (setting [8]). Besides, the differential viability (reversal) in experiment [4] (H69AR cells + 2 uM doxorubicin) is 1.7% (inactive). The figures for the inhibition in experiment [5] and in experiment [6] were -1.43% (inactive) and 1.97% (inactive), respectively.

In the case of `Cc1c(NC(=O)C(C)Oc2ncnc3ccccc23)c(=O)n(-c2ccccc2)n1C` (stereo unspecified), the viability in experiment [1] is 115% (inactive); in experiment [2] it was 91.9% (inactive); in experiment [3], 97% (inactive); in experiment [4] (setting [7]), 90%; in experiment [4] (setting [8]), 97%. For the same molecule, in experiment [4] (H69AR cells + 2 uM doxorubicin), the differential viability (reversal) is 7.01% (inactive). Moreover, the inhibition (as a rule, the change of the read-out against control, counted positive when it falls) in experiment [5] is -4.42% (inactive); in experiment [6], -3.28% (inactive).

Consider `COc1cc(SC)ccc1C(=O)Nc1ccccc1C#N`, for which the viability in experiment [1] was 75% (inactive); in experiment [2], 79.6% (inactive); in experiment [3], 70.5% (inactive); in experiment [4] (setting [7]) it was 96.3%; in experiment [4] (setting [8]) it was 70.5%. Also, in experiment [4] (H69AR cells + 2 uM doxorubicin), the differential viability (reversal) was -25.8% (inactive). The inhibition in experiment [5] was -7.4% (inactive); in experiment [6], 0.91% (inactive).

Take `COc1cc2c(cc1OC)C(/C(C#N)=N\O)=NC(C)(C)C2`: the viability in experiment [1] is 86% (inactive); in experiment [2] it was 107% (inactive); in experiment [3], 100% (inactive); in experiment [4] (setting [7]), 91.6%; in experiment [4] (setting [8]), 100%. Further, the differential viability (reversal) in experiment [4] (H69AR cells + 2 uM doxorubicin) was 8.75% (inactive). Also, the figures for the inhibition in experiment [5] and in experiment [6] were -8.77% (inactive) and 2% (inactive), respectively.

With `Cc1cc(C)n2nc[n+](C)c2n1`, the viability in experiment [1] is 88% (inactive); in experiment [2], 106% (inactive); in experiment [3], 96.4% (inactive); in experiment [4] (setting [7]), 84.9%; in experiment [4] (setting [8]), 96.4%. Besides, the differential viability (reversal) in experiment [4] (H69AR cells + 2 uM doxorubicin) is 11.4% (inactive). The figures for the inhibition in experiment [5] and in experiment [6] were 2.86% (inactive) and 0.98% (inactive), respectively.

In the case of `c1cc2c(cc1Nc1nc(-c3ccc4c(c3)OCO4)cs1)OCCO2`, the viability in experiment [1] was 97% (inactive); in experiment [2] it was 72.6% (inactive); in experiment [3], 90.5% (inactive); in experiment [4] (setting [7]), 99.4%; in experiment [4] (setting [8]), 90.5%. Also, the differential viability (reversal) in experiment [4] (H69AR cells + 2 uM doxorubicin) is -8.93% (inactive). Besides, the values for the inhibition in experiment [5] and in experiment [6] were -4.19% (inactive) and -10% (inactive), respectively.

As to `Cc1nnc2c3ccccc3c(-c3ccccc3)nn12`, the viability was 88% (inactive) in experiment [1]; 100% (inactive) in experiment [2]; 68.1% (inactive) in experiment [3]; 25.3% in experiment [4] (setting [7]); 68.1% in experiment [4] (setting [8]). In experiment [4] (H69AR cells + 2 uM doxorubicin), the differential viability (reversal) is 42.8% (inactive). For the same molecule, the results for the inhibition in experiment [5] and in experiment [6] were -6.49% (inactive) and 3.27% (inactive), respectively.

With `O=C(CCn1c(=O)c2ccccc2n(CC(=O)NCCC2=CCCCC2)c1=O)NCc1ccco1`, the viability was 99% (inactive) in experiment [1]; 90.9% (inactive) in experiment [2]; 92.2% (inactive) in experiment [3]; 87% in experiment [4] (setting [7]); 92.2% in experiment [4] (setting [8]). Also, the differential viability (reversal) in experiment [4] (H69AR cells + 2 uM doxorubicin) was 5.12% (inactive). Also, the inhibition is -5.06% (inactive) in experiment [5] and -2.79% (inactive) in experiment [6].

Take `CCOC(=O)c1ccc2[nH]c3c(c2c1)CCCCC3=O`: the viability is 80% (inactive) in experiment [1]; 105% (inactive) in experiment [2]; 99.5% (inactive) in experiment [3]; 90.5% in experiment [4] (setting [7]); 99.5% in experiment [4] (setting [8]). Moreover, the differential viability (reversal) in experiment [4] (H69AR cells + 2 uM doxorubicin) was 8.96% (inactive). Moreover, the inhibition in experiment [5] was -3.6% (inactive); in experiment [6], -0.73% (inactive).

As for `CCCCn1nnnc1NCc1cccs1`, the viability was 98% (inactive) in experiment [1]; 97% (inactive) in experiment [2]; 99.2% (inactive) in experiment [3]; 84.8% in experiment [4] (setting [7]); 99.2% in experiment [4] (setting [8]). Also, in experiment [4] (H69AR cells + 2 uM doxorubicin), the differential viability (reversal) was 14.4% (inactive). Further, the values for the inhibition in experiment [5] and in experiment [6] were -6.49% (inactive) and -0.33% (inactive), respectively.

Regarding `CNC(=O)c1ccc2nc(NC(C)=O)sc2c1`, the viability in experiment [1] is 110% (inactive); in experiment [2], 102% (inactive); in experiment [3], 99.9% (inactive); in experiment [4] (setting [7]), 90.4%; in experiment [4] (setting [8]), 99.9%. The differential viability (reversal) in experiment [4] (H69AR cells + 2 uM doxorubicin) was 9.57% (inactive). The inhibition in experiment [5] was -7.2% (inactive); in experiment [6], -0.36% (inactive).

For `Cc1nnc(Nc2ccccn2)c2ccccc12`, the viability in experiment [1] was 89% (inactive); in experiment [2], 81.1% (inactive); in experiment [3], 87.3% (inactive); in experiment [4] (setting [7]), 89.8%; in experiment [4] (setting [8]) it was 87.3%. The differential viability (reversal) in experiment [4] (H69AR cells + 2 uM doxorubicin) is -2.5% (inactive). The inhibition is 0.27% (inactive) in experiment [5] and -4.84% (inactive) in experiment [6].
